Measurements reported in ChEMBL document CHEMBL1124186, “Synthesis and evaluation of tylosin-related macrolides modified at the aldehyde function: a new series of orally effective antibiotics” (1988).
Values after ≈ are worked out from the molar mass of the structure shown.

How the values were obtained:
[1] = system: Peptoniphilus asaccharolyticus; assay: In vitro antimicrobial activity against anaerobic bacteria peptococcus asaccharolyticus 1302; assay type: functional
[2] = system: Fusobacterium; assay: In vitro antimicrobial activity against anaerobic bacteria fusobacterium symbiosum 1470; assay type: functional
[3] = system: Mus musculus; assay: Peripheral plasma levels in mice after oral administration of 100 mg/kg dose for 2 hr; assay type: functional, organism-based; set-up: dose 100 mg/kg
Method in brief: (§1)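 Mice were given the compound orally and sampled for peripheral plasma at each time point. Plasma was assayed microbiologically against Micrococcus luteus seeded in Antibiotic Medium 1. Inhibition zone sizes were read, and concentrations were calculated from each compound's own standard curve. Each value is the mean of five mice per time point.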

[4] = system: Staphylococcus aureus; assay: In vitro antimicrobial activity against aerobic bacteria Staphylococcus aureus V41; assay type: functional
[5] = system: Anaerococcus prevotii; assay: In vitro antimicrobial activity against anaerobic bacteria peptococcus prevoti 1281; assay type: functional
[6] = system: Streptococcus pneumoniae; assay: In vitro antimicrobial activity against aerobic bacteria Streptococcus pneumoniae B1-438; assay type: functional, streptococcus pneum
[7] = system: Clostridium perfringens; assay: In vitro antimicrobial activity against anaerobic bacteria clostridium perfringens 81,; assay type: functional
[8] = system: Mus musculus; assay: Peripheral plasma levels in mice after oral administration of 100 mg/kg dose for 0.5 hr; assay type: functional, organism-based; set-up: dose 100 mg/kg; method in brief: as §1
[9] = system: Haemophilus influenzae; assay: In vitro antimicrobial activity against aerobic bacteria Haemophilus influenzae 76; assay type: functional
[10] = system: Staphylococcus epidermidis; assay: In vitro antimicrobial activity against Staphylococcus epidermidis EPI1; assay type: functional
[11] = system: Clostridioides difficile; assay: In vitro antimicrobial activity against anaerobic bacteria Clostridium difficile 2994; assay type: functional
[12] = system: Streptococcus; assay: In vitro antimicrobial activity against aerobic bacteria Streptococcus D 9960; assay type: functional
[13] = system: Peptostreptococcus anaerobius; assay: In vitro antimicrobial activity against anaerobic bacteria eubacterium peptostreptococcus anaerobius 1428,; assay type: functional
[14] = system: Mus musculus; assay: Peripheral plasma levels in mice after oral administration of 50 mg/kg dose for 2 hr; assay type: functional, organism-based; set-up: dose 50 mg/kg; method in brief: as §1
[15] = system: Staphylococcus epidermidis; assay: In vitro antimicrobial activity against aerobic bacteria Streptococcus epi 222; assay type: functional
[16] = system: Clostridium septicum; assay: In vitro antimicrobial activity against anaerobic bacteria clostridium septicum 1128; assay type: functional
[17] = system: Chlamydia trachomatis; assay: In vitro antimicrobial activity against chlamydia trachomatis.; assay type: functional
[18] = system: Mus musculus; assay: Peripheral plasma levels in mice after oral administration of 50 mg/kg dose for 4 hr; assay type: functional, organism-based; set-up: dose 50 mg/kg; method in brief: as §1
[19] = system: Mus musculus; assay: Peripheral plasma levels in mice after oral administration of 100 mg/kg dose for 4 hr; assay type: functional, organism-based; set-up: dose 100 mg/kg; method in brief: as §1
[20] = system: Streptococcus; assay: In vitro antimicrobial activity against aerobic bacteria Streptococcus D 2041; assay type: functional
[21] = system: Streptococcus pneumoniae; assay: In vivo effective dose against experimental infections in mice Streptococcus pneumoniae administered sc; assay type: functional
[22] = system: Bacteroides fragilis; assay: In vitro antimicrobial activity against anaerobic bacteria bacteroides fragilis 1936B,; assay type: functional
[23] = system: Haemophilus influenzae; assay: In vitro antimicrobial activity against aerobic bacteria Haemophilus influenzae 465; assay type: functional
[24] = system: Staphylococcus aureus; assay: In vitro antimicrobial activity against Staphylococcus aureus X1; assay type: functional
[25] = system: Bacteroides fragilis; assay: In vitro antimicrobial activity against anaerobic bacteria bacteroides fragilis 111; assay type: functional
[26] = system: Bacteroides fragilis; assay: In vitro antimicrobial activity against anaerobic bacteria bacteroides fragilis 1877; assay type: functional
[27] = system: Bacteroides thetaiotaomicron; assay: In vitro antimicrobial activity against anaerobic bacteria bacteroides thetaiotaomicron 1438; assay type: functional
[28] = system: Mus musculus; assay: Peripheral plasma levels in mice after oral administration of 50 mg/kg dose for 1 hr; assay type: functional, organism-based; set-up: dose 50 mg/kg; method in brief: as §1
[29] = system: Staphylococcus aureus; assay: In vitro antimicrobial activity against aerobic bacteria Staphylococcus aureus 513E; assay type: functional
[30] = system: Mus musculus; assay: Peripheral plasma levels in mice after oral administration of 100 mg/kg dose for 1 hr; assay type: functional, organism-based; set-up: dose 100 mg/kg; method in brief: as §1
[31] = system: Collinsella aerofaciens; assay: In vitro antimicrobial activity against anaerobic bacteria aerofaciens 1235; assay type: functional
[32] = system: Eikenella corrodens; assay: In vitro antimicrobial activity against anaerobic bacteria bacteroides corrodens 1874; assay type: functional
[33] = system: Staphylococcus aureus; assay: In vitro antimicrobial activity against aerobic bacteria Staphylococcus aureus V140,; assay type: functional
[34] = system: Streptococcus; assay: In vitro antimicrobial activity against aerobic bacteria Streptococcus B 5; assay type: functional
[35] = system: Enterococcus faecium; assay: In vitro antimicrobial activity against Streptococcus faecium X66; assay type: functional, streptococcus fae-cium
[36] = system: Streptococcus; assay: In vitro antimicrobial activity against aerobic bacteria Streptococcus D 8043; assay type: functional
[37] = system: Prevotella melaninogenica; assay: In vitro antimicrobial activity against anaerobic bacteria bacteroides melaninogenicus 1856,; assay type: functional
[38] = system: Streptococcus; assay: In vitro antimicrobial activity against aerobic bacteria Streptococcus B 14; assay type: functional
[39] = system: Mus musculus; assay: Peripheral plasma levels in mice after oral administration of 50 mg/kg dose for 0.5 hr; assay type: functional, organism-based; set-up: dose 50 mg/kg; method in brief: as §1
[40] = system: Staphylococcus aureus; assay: In vitro antimicrobial activity against aerobic bacteria Staphylococcus aureus X400; assay type: functional
[41] = system: Mus musculus; assay: Peripheral plasma levels in mice after oral administration of 50 mg/kg dose for 0.25 hr; assay type: functional, organism-based; set-up: dose 50 mg/kg; method in brief: as §1
[42] = In vitro antimicrobial activity against anaerobic bacteria peptostreptococcus intermedius 1264; assay type: functional
[43] = system: Fusobacterium necrophorum; assay: In vitro antimicrobial activity against anaerobic bacteria usobacterium necrophorum 6054A; assay type: functional
[44] = system: Phocaeicola vulgatus; assay: In vitro antimicrobial activity against anaerobic bacteria bacteroides vulgatus 1211; assay type: functional
[45] = system: Streptococcus pneumoniae; assay: In vivo effective dose against experimental infections in mice Streptococcus pneumoniae park when administered orally; assay type: functional; settings: po
[46] = system: Cutibacterium acnes; assay: In vitro antimicrobial activity against anaerobic bacteria propionibacterium acnes 79; assay type: functional
[47] = system: Staphylococcus epidermidis; assay: In vitro antimicrobial activity against aerobic bacteria Streptococcus epi 270; assay type: functional
[48] = system: Haemophilus influenzae; assay: In vitro antimicrobial activity against aerobic bacteria Haemophilus influenzae MX366,; assay type: functional
[49] = system: Haemophilus parainfluenzae; assay: In vitro antimicrobial activity against aerobic bacteria Haemophilus parainfluenzae 9796; assay type: functional
[50] = system: Staphylococcus aureus; assay: In vitro antimicrobial activity against aerobic bacteria Staphylococcus aureus V135; assay type: functional
[51] = system: Mus musculus; assay: Peripheral plasma levels in mice after oral administration of 100 mg/kg dose for 0.25 hr; assay type: functional, organism-based; set-up: dose 100 mg/kg; method in brief: as §1
[52] = system: Haemophilus influenzae; assay: In vitro antimicrobial activity against Haemophilus influenzae.; assay type: functional
[53] = system: Prevotella melaninogenica; assay: In vitro antimicrobial activity against anaerobic bacteria bacteroides melaninogenicus 2736; assay type: functional

With `CC[C@H]1OC(=O)C[C@@H](O)[C@H](C)[C@@H](O[C@@H]2O[C@H](C)[C@@H](O)[C@H](N(C)C)[C@H]2O)[C@@H](CCOc2ccc(C(=O)c3ccccc3)cc2)C[C@@H](C)C(=O)/C=C/C(C)=C/[C@@H]1CO[C@@H]1O[C@H](C)[C@@H](O)[C@@H](OC)[C@H]1OC` the MIC [1] was less than 0.5 µg/mL, the MIC [2] was 2 µg/mL (≈ 2.1 µM) and the Concentration [3] was 2 µg/mL. It also gave an MIC [4] of 0.25 µg/mL (≈ 0.262 µM), an MIC [5] of 2 µg/mL (≈ 2.1 µM) and an MIC [6] of 128 µg/mL (≈ 134 µM). It also gave an MIC [7] of less than 0.5 µg/mL, a Concentration [8] of 1.1 µg/mL and an MIC [9] of 16 µg/mL (≈ 16.8 µM). For the same compound, the MIC [10] was 0.25 µg/mL (≈ 0.262 µM), the MIC [11] was less than 0.5 µg/mL and the MIC [12] was 0.5 µg/mL (≈ 0.524 µM). For the same compound, the MIC [13] was less than 0.5 µg/mL, the Concentration [14] was 1.8 µg/mL and the MIC [15] was 0.12 µg/mL (≈ 0.126 µM). The MIC [16] was less than 0.5 µg/mL, the MIC [17] was greater than 2 µg/mL and the Concentration [18] was 0.8 µg/mL. It also gave a Concentration [19] of 1.2 µg/mL, an MIC [20] of 0.5 µg/mL (≈ 0.524 µM) and an ED50 [21] greater than 20 mg/kg. The MIC [22] was 4 µg/mL (≈ 4.19 µM), the MIC [23] was 32 µg/mL (≈ 33.5 µM) and the MIC [24] was 0.25 µg/mL (≈ 0.262 µM). For the same compound, the MIC [25] was 2 µg/mL (≈ 2.1 µM), the MIC [26] was 2 µg/mL (≈ 2.1 µM) and the MIC [27] was 4 µg/mL (≈ 4.19 µM). It also gave a Concentration [28] of 0.1 µg/mL, an MIC [29] of 0.25 µg/mL (≈ 0.262 µM) and a Concentration [30] of 2.3 µg/mL. It also gave an MIC [31] of less than 0.5 µg/mL, an MIC [32] of 2 µg/mL (≈ 2.1 µM) and an MIC [33] of 0.5 µg/mL (≈ 0.524 µM). For the same compound, the MIC [34] was 1 µg/mL (≈ 1.05 µM), the MIC [35] was 0.25 µg/mL (≈ 0.262 µM) and the MIC [36] was 0.25 µg/mL (≈ 0.262 µM). It also gave an MIC [37] of less than 0.5 µg/mL, an MIC [38] of 1 µg/mL (≈ 1.05 µM) and a Concentration [39] of 0.4 µg/mL. The MIC [40] was 0.25 µg/mL (≈ 0.262 µM), the Concentration [41] was 0.1 µg/mL and the MIC [42] was less than 0.5 µg/mL. For the same compound, the MIC [43] was 4 µg/mL (≈ 4.19 µM), the MIC [44] was less than 0.5 µg/mL and the ED50 [45] was greater than 50 mg/kg. It also gave an MIC [46] of less than 0.5 µg/mL, an MIC [47] greater than 128 µg/mL and an MIC [48] of 16 µg/mL (≈ 16.8 µM). It also gave an MIC [49] of 32 µg/mL (≈ 33.5 µM), an MIC [50] of 0.5 µg/mL (≈ 0.524 µM) and a Concentration [51] of 1.3 µg/mL. It also gave an MIC [52] of 16 µg/mL (≈ 16.8 µM) and an MIC [53] of 2 µg/mL (≈ 2.1 µM).
